BindingDB's records for doi:10.1016/j.bmc.2010.03.038 (Northwestern University, 2010)

Tests used:
[1] = target: Voltage-dependent L-type calcium channel subunit alpha-1C (Oryctolagus cuniculus, UniProt P15381); assay: Antagonist activity at rabbit Cav1.2 expressed in HEK293 cells assessed as inhibition of voltage pulse-induced calcium current by FLIPR calcium 4 assay
In short: (§1)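 HEK293 lines stably expressing Cavβ3 and Cavα2δ-1 plus Cav1.2 α1C (rabbit) or Cav1.3 α1D (rat) were selected with zeocin/hygromycin. Calcium signals were read by FLIPR with Calcium 4 dye. IC50 came from 11-point dose-response curves. Signal percentage error (SD/mean) was 6.4% for Cav1.2 and 4.1% for Cav1.3 cells.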

[2] = target: Voltage-dependent L-type calcium channel subunit alpha-1D (Rattus norvegicus, UniProt P27732); assay: Antagonist activity at rat Cav1.3 expressed in HEK293 cells assessed as inhibition of voltage pulse-induced calcium current by FLIPR calcium 4 assay; in short: as §1
Sequence of Voltage-dependent L-type calcium channel subunit alpha-1D (P27732 whole entry): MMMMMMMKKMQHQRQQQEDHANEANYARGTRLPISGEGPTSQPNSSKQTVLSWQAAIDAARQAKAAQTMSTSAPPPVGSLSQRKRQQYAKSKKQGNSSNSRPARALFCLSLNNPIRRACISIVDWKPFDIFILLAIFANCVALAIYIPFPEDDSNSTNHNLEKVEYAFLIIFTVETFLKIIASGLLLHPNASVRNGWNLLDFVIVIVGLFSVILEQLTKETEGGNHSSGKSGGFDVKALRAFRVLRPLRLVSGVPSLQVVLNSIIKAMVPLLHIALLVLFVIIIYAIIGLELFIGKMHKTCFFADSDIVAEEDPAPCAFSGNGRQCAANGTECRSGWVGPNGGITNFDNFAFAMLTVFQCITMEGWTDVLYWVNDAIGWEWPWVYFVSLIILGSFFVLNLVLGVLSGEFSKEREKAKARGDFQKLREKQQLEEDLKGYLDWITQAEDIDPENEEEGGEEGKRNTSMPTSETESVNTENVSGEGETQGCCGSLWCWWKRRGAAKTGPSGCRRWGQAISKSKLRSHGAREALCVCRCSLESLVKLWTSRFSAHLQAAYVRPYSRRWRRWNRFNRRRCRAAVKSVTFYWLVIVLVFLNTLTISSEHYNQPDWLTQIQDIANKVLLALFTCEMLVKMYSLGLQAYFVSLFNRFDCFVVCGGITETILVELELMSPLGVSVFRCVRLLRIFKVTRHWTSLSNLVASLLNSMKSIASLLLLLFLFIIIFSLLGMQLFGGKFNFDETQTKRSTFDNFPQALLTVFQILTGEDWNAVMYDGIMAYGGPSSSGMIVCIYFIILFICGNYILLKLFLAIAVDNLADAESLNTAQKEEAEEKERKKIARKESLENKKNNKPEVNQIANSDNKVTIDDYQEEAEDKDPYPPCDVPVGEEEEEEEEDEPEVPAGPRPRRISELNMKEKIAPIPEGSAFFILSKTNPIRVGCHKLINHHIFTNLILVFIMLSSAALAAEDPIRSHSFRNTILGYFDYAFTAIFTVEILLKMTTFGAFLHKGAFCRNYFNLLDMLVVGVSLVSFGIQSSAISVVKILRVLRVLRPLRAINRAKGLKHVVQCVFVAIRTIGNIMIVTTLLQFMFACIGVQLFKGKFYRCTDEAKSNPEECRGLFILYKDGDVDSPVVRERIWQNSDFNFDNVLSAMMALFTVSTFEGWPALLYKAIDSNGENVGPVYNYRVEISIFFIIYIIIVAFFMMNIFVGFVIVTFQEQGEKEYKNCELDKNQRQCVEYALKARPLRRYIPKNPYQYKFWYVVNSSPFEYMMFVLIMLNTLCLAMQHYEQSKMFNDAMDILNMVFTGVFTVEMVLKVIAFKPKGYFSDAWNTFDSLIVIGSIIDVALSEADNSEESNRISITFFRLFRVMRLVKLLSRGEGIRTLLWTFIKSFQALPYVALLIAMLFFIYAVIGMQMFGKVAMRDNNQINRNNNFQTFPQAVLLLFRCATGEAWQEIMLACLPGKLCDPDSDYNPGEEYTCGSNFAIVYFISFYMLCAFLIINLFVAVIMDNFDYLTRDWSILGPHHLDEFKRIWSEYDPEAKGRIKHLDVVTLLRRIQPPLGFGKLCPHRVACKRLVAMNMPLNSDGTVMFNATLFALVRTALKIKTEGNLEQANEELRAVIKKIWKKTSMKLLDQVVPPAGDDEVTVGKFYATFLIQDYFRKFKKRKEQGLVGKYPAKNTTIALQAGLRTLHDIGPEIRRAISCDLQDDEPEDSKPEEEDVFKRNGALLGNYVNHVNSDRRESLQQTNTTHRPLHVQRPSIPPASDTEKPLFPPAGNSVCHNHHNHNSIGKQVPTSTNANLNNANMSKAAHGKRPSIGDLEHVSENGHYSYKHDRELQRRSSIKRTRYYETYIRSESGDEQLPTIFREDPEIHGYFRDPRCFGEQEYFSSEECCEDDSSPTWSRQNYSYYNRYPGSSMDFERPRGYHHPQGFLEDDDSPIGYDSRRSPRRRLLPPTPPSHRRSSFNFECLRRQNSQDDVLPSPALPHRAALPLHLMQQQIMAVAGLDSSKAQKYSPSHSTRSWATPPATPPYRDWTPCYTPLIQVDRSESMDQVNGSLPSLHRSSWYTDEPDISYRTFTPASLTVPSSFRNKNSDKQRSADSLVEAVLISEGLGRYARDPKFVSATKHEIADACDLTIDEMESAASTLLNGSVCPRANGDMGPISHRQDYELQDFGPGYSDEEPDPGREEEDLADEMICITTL

Sequence of Voltage-dependent L-type calcium channel subunit alpha-1C (P15381 whole entry): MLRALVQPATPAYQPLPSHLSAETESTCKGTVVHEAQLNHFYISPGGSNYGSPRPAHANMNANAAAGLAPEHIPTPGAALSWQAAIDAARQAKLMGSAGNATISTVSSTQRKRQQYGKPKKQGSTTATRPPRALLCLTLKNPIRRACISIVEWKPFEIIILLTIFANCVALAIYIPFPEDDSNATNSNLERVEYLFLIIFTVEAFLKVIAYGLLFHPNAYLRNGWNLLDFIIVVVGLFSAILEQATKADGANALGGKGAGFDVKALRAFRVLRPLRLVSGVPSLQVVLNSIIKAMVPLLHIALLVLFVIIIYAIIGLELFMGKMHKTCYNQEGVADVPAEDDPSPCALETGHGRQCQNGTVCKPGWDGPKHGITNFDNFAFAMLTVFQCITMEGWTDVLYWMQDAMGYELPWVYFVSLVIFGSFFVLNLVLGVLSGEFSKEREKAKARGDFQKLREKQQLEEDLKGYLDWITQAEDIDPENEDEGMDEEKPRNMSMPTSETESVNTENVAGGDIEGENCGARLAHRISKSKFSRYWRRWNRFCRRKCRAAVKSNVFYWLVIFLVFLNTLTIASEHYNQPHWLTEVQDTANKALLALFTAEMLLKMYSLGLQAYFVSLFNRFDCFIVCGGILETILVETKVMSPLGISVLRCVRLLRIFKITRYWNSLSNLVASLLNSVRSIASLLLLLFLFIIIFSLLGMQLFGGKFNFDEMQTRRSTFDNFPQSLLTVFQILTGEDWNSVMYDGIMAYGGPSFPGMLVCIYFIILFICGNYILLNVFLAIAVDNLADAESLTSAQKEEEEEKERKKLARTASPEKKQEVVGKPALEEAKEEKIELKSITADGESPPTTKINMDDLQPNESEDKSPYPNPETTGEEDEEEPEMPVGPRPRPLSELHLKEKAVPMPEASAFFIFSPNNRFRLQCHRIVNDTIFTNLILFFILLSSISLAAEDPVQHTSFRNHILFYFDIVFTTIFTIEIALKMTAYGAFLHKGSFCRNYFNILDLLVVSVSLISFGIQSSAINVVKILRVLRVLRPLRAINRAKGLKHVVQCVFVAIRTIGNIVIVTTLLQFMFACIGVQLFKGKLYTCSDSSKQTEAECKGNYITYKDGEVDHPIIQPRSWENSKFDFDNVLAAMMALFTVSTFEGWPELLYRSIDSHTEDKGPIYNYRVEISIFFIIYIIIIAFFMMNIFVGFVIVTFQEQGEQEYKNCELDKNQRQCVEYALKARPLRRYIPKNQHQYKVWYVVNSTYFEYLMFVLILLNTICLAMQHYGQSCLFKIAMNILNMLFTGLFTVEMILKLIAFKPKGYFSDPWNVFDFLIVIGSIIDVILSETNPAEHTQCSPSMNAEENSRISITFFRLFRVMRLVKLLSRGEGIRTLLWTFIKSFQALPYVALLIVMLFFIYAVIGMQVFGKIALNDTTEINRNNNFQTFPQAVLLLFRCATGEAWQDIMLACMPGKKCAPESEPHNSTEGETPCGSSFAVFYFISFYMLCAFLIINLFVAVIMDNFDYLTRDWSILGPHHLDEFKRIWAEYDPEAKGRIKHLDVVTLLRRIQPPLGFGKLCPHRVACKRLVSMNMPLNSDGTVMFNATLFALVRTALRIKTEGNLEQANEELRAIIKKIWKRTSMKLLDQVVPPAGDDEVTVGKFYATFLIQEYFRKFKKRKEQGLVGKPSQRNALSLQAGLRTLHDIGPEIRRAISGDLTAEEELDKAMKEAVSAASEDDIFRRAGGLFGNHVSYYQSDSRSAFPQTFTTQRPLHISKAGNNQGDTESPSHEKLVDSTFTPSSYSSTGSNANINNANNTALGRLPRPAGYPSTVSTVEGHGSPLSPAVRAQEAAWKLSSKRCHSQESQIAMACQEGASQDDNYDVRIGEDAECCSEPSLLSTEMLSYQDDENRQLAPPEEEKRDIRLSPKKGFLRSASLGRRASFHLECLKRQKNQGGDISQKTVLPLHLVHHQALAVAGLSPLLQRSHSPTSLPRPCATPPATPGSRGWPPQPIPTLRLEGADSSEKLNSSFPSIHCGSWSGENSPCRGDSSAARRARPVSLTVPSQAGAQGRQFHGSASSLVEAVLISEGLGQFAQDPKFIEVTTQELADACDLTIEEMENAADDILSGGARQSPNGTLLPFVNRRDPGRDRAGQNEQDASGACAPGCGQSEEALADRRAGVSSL

IC50 [2]	SMILES	IC50 [1]
15 nM	C=CCOC(=O)C1=C(C)N=C(C)C(C(=O)OCC)C1c1cccc([N+](=O)[O-])c1 (stereo not drawn) [3-allyl 5-ethyl 2,6-dimethyl-4-(3-nitrophenyl)-1,4-dihydropyridine-3,5-dicarboxylate]	25 nM
15 nM	COC(=O)C1C(C)=NC(C)=C(C(=O)OCc2ccccc2)C1c1cccc([N+](=O)[O-])c1 (stereo not drawn) [3-benzyl 5-methyl 2,6-dimethyl-4-(3-nitrophenyl)-1,4-dihydropyridine-3,5-dicarboxylate]	25 nM
10 nM	COC(=O)C1C(C)=NC(C)=C(C(=O)OC2C=CCCC2)C1c1cccc([N+](=O)[O-])c1 (stereo not drawn) [3-cyclohex-2-enyl 5-methyl 2,6-dimethyl-4-(3-nitrophenyl)-1,4-dihydropyridine-3,5-dicarboxylate]	10 nM
10 nM	C=C(C)C(=O)OCCOC(=O)C1=C(C)N=C(C)C(C(=O)OCC)C1c1cccc([N+](=O)[O-])c1 (stereo not drawn) [3-ethyl 5-(2-(methacryloyloxy)ethyl)2,6-dimethyl-4-(3-nitrophenyl)-1,4-dihydropyridine-3,5-dicarboxylate]	10 nM
